Reference: ChEMBL document CHEMBL3286225, “Novel carboline derivatives as potent antifungal lead compounds: design, synthesis, and biological evaluation” (ACS Med Chem Lett, 2014)
≈ marks a conversion by molar mass, not a printed value. Calls of active or inactive are those of the source. The calls are words filed in the database; no cut-off is given here.

Assays:
Candida albicans [1] = experiment: Antifungal activity against fluconazole-resistant Candida albicans 07109 after 24 hrs by serial dilution method in presence of fluconazole; assay type: functional
Summary of the method: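 Tested in combination with fluconazole against each fluconazole-resistant C. albicans strain. Interaction was scored by fractional inhibitory concentration index (FICI): synergy at FICI ≤ 0.5, indifference at 0.5 < FICI ≤ 4, antagonism at FICI > 4.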

Candida albicans [2] = experiment: Antifungal activity against fluconazole-sensitive Candida albicans SC5314 assessed as cell membrane damage at 8 ug/ml after 8 hrs by TEM analysis; assay type: functional, organism-based
Summary of the method: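 Transmission electron microscopy of C. albicans SC5314 cells exposed to 8 μg/mL drug for 8 h; untreated cells as reference; cell wall, membrane, cytoplasm and vacuole morphology inspected.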

Candida albicans [3] = experiment: Antifungal activity against fluconazole-sensitive Candida albicans SC5314 assessed as thinning of outer sphere of cell wall at 8 ug/ml after 8 hrs by TEM analysis; assay type: functional, organism-based
Summary of the method: (§1)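 Transmission electron microscopy of C. albicans SC5314 cells exposed to 8 μg/mL for 8 h. Untreated cells and cells given fluconazole 8 μg/mL for 8 h served as controls. Cell wall layers, cytoplasmic density and vacuole shape were compared by eye.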

Candida albicans [4] = experiment: Antifungal activity against fluconazole-sensitive Candida albicans SC5314 assessed as thickening of middle sphere of cell wall at 8 ug/ml after 8 hrs by TEM analysis; assay type: functional, organism-based; summary of the method: as §1
Candida albicans [5] = experiment: Antifungal activity against fluconazole-sensitive Candida albicans SC5314 assessed as change in obtusifoliol composition at 8 ug/ml after 24 hrs by GC-MS analysis relative to control; assay type: functional
Summary of the method: (§2)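 C. albicans SC5314 exposed to 8 μg/mL for 24 h, sterols analysed by GC-MS with cholesterol internal standard; each sterol expressed as % of total sterol fraction versus no-drug control; average of three independent experiments.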

Candida albicans [6] = experiment: Antifungal activity against fluconazole-sensitive Candida albicans SC5314 assessed as change in sterol composition at 8 ug/ml after 24 hrs by GC-MS analysis (reference value: 8.5%); assay type: functional; summary of the method: as §2
CYP3A4 = CYP3A4 (Homo sapiens, UniProt P08684); experiment: Inhibition of CYP3A4 in human liver microsomes assessed as testosterone conversion to 6-hydroxy testosterone at 25 uM preincubated for 10 mins followed by NADPH addition measured after 15 mins by LC-MS/MS analysis relative to control; assay type: ADME; conditions: probe testosterone
Sequence of CYP3A4 (P08684 whole entry): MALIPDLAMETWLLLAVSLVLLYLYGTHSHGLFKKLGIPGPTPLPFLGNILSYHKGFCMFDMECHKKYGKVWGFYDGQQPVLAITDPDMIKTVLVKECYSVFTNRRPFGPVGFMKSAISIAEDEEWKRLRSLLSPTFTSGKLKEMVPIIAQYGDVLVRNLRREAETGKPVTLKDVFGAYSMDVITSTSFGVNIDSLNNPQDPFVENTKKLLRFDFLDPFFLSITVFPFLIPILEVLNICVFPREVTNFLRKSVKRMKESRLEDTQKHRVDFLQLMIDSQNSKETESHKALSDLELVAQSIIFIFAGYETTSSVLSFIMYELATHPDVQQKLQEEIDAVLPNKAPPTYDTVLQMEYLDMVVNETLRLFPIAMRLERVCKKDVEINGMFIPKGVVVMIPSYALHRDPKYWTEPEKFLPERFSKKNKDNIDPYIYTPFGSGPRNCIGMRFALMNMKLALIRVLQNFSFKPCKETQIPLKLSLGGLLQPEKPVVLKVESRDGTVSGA

CYP2C19 [7] = target: T1, CYP2C19 (Homo sapiens, UniProt P33261); experiment: Inhibition of CYP2C19 in human liver microsomes assessed as S-mephenytoin conversion to 4'-hydroxy mephenytoin at 2.5 uM preincubated for 10 mins followed by NADPH addition measured after 15 mins by LC-MS/MS analysis relative to control; assay type: ADME; conditions: probe S-mephenytoin
T1 sequence (P33261 whole entry): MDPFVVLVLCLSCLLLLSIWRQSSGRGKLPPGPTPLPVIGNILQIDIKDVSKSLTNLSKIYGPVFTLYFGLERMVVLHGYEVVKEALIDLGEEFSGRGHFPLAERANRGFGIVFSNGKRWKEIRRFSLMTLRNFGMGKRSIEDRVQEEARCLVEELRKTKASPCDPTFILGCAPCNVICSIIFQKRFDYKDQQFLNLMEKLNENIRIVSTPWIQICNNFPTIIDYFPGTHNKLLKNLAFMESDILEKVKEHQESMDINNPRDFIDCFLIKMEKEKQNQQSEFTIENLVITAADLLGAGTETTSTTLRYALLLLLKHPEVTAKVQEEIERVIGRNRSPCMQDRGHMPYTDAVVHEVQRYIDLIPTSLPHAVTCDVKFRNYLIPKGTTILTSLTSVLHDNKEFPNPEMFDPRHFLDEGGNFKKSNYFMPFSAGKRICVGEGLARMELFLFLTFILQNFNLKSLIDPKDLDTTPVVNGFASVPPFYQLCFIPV

CYP2C19 [8] = target: T1, CYP2C19; experiment: Inhibition of CYP2C19 in human liver microsomes assessed as S-mephenytoin conversion to 4'-hydroxy mephenytoin at 0.25 uM preincubated for 10 mins followed by NADPH addition measured after 15 mins by LC-MS/MS analysis relative to control; assay type: ADME; conditions: probe S-mephenytoin
CYP2C9 = CYP2C9 (Homo sapiens, UniProt P11712); experiment: Inhibition of CYP2C9 in human liver microsomes assessed as tolbutamide conversion to 4-hydroxy tolbutamide at 0.25 uM preincubated for 10 mins followed by NADPH addition measured after 15 mins by LC-MS/MS analysis relative to control; assay type: ADME; conditions: probe tolbutamide
Sequence of CYP2C9 (P11712 whole entry): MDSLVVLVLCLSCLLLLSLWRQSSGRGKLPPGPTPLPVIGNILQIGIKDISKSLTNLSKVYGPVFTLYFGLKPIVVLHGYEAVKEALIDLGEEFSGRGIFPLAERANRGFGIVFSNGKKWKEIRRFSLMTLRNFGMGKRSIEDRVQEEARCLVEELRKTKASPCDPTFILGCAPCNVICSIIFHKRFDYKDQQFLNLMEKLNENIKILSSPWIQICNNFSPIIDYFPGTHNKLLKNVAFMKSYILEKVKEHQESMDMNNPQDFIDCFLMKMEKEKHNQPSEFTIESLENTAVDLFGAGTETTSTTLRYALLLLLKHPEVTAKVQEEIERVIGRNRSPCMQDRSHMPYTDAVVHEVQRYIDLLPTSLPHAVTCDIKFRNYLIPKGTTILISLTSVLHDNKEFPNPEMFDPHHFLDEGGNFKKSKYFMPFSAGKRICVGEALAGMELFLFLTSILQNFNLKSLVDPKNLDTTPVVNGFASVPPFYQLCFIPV

Cytochrome P450 2C19 = Cytochrome P450 2C19 (Homo sapiens, UniProt P33261); experiment: Inhibition of CYP2C19 in human liver microsomes assessed as S-mephenytoin conversion to 4'-hydroxy mephenytoin preincubated for 10 mins followed by NADPH addition measured after 15 mins by LC-MS/MS analysis; assay type: ADME
Sequence of Cytochrome P450 2C19 (P33261 whole entry): as the sequence (P33261 whole entry) above

Candida parapsilosis = experiment: Antifungal activity against Candida parapsilosis ATCC 22019 after 24 hrs by serial dilution method; assay type: functional; conditions: Lodderomyces parapsilosis, ATCC 22019, 24 h
Cryptococcus neoformans = experiment: Antifungal activity against Cryptococcus neoformans 32609 after 72 hrs by serial dilution method; assay type: functional; conditions: Cryptococcus neoformans, 32609, 72 h
Nannizzia gypsea = experiment: Antifungal activity against Microsporum gypseum Cmccfmza after 7 days by serial dilution method; assay type: functional; conditions: 168 h
WI-38 = experiment: Cytotoxicity against human WI38 cells by MTT assay; assay type: cell-based
Candida albicans [9] = experiment: Fungicidal activity against fluconazole-sensitive Candida albicans SC5314 assessed as reduction in fungi density after 24 hrs; assay type: functional, organism-based
Summary of the method: (§3)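 Time-kill: C. albicans (SC5314 or 103) inoculated at 10^5 CFU/mL, untreated or with drug (2–32 μg/mL; fluconazole 32 μg/mL reference); CFU/mL counted after 0, 12, 24 and 48 h.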

Candida albicans [10] = experiment: Fungicidal activity against fluconazole-resistant Candida albicans 103 assessed as growth inhibition at 4 to 32 ug/ml after 12 to 48 hrs; assay type: functional, organism-based; summary of the method: as §3
Candida albicans [11] = experiment: Inhibition of biofilm formation of fluconazole-sensitive Candida albicans SC5314 at 64 ug/ml after 48 hrs by XTT assay relative to control; assay type: functional; conditions: SC5314, 48 h
Summary of the method: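 Biofilm formation by C. albicans SC5314 or 103 in presence of 2–64 μg/mL drug (fluconazole 64 μg/mL reference); quantified by XTT reduction as % of blank control; mean ± standard deviation of three independent experiments, ANOVA and Student t test.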

Candida albicans [12] = experiment: Inhibition of biofilm formation of fluconazole-sensitive Candida albicans SC5314 after 48 hrs by XTT assay; assay type: functional, organism-based
Summary of the method: (§4)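 Biofilm formation by C. albicans SC5314 was tested with compound at 2–64 μg/mL. Untreated and fluconazole 64 μg/mL controls were included. Biofilm was quantified by XTT reduction and expressed as % of untreated control. Mean ± SD of three independent experiments; ANOVA and Student t test, p<0.05.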

Candida albicans [13] = experiment: Inhibition of biofilm formation of fluconazole-sensitive Candida albicans SC5314 at 4 ug/ml after 48 hrs by XTT assay relative to control; assay type: functional; conditions: SC5314, 48 h; summary of the method: as §4
Candida albicans [14] = experiment: Antifungal activity against fluconazole-resistant Candida albicans 805 after 24 hrs by serial dilution method; assay type: functional; conditions: Candida albicans, 805, 24 h

SMILES: Fc1ccc2c(c1)c1c(n2CCCOc2ccc(Cl)cc2)CCNC1
- fractional inhibitory concentration index (FICI) (Candida albicans [1]): 0.252
- Activity (Candida albicans [2]): inactive
- Activity (Candida albicans [3]): Active
- Activity (Candida albicans [4]): Active
- Activity (Candida albicans [5]): 3.7%
- Activity (Candida albicans [6]): 31.5%
- inhibition at 0.25 h, 25 µM (CYP3A4): -35%
- inhibition at 0.25 h, 2.5 µM (CYP2C19 [7]): 5%
- inhibition at 0.25 h, 0.25 µM (CYP2C19 [8]): 4%
- inhibition at 0.25 h, 0.25 µM (CYP2C9): -2%
- IC50 (Cytochrome P450 2C19): > 25 µM
- MIC80 (Candida parapsilosis): 4 µg/mL (≈ 11.1 µM)
- MIC80 (Cryptococcus neoformans): 1 µg/mL (≈ 2.79 µM)
- MIC80 (Nannizzia gypsea): 1 µg/mL (≈ 2.79 µM)
- IC50 (WI-38): > 40 µg/mL
- Activity (Candida albicans [9]): Active
- growth inhibition (GI) (Candida albicans [10]): Active
- inhibition at 64 µg/mL (Candida albicans [11]): > 80%
- inhibition (Candida albicans [12]): Dose-dependent effect
- inhibition at 4 µg/mL (Candida albicans [13]): > 50%
- MIC80 (Candida albicans [14]): 4 µg/mL (≈ 11.1 µM)
